From ChEMBL document CHEMBL4007513, “Synthesis and Biological Evaluation of the First Triple Inhibitors of Human Topoisomerase 1, Tyrosyl-DNA Phosphodiesterase 1 (Tdp1), and Tyrosyl-DNA Phosphodiesterase 2 (Tdp2)” (J Med Chem, 2017)
Activity calls are given as the source filed them. The rule behind the calls is not given here.

Key:
[1] = molecular target: T1, DNA topoisomerase 1 (Homo sapiens) (UniProt P11387); experiment: Inhibition of recombinant Top1 (unknown origin) assessed as increase in [32P]-DNA breaks at 0.1 to 100 uM after 20 mins by PAGE analysis
T1 sequence (whole entry): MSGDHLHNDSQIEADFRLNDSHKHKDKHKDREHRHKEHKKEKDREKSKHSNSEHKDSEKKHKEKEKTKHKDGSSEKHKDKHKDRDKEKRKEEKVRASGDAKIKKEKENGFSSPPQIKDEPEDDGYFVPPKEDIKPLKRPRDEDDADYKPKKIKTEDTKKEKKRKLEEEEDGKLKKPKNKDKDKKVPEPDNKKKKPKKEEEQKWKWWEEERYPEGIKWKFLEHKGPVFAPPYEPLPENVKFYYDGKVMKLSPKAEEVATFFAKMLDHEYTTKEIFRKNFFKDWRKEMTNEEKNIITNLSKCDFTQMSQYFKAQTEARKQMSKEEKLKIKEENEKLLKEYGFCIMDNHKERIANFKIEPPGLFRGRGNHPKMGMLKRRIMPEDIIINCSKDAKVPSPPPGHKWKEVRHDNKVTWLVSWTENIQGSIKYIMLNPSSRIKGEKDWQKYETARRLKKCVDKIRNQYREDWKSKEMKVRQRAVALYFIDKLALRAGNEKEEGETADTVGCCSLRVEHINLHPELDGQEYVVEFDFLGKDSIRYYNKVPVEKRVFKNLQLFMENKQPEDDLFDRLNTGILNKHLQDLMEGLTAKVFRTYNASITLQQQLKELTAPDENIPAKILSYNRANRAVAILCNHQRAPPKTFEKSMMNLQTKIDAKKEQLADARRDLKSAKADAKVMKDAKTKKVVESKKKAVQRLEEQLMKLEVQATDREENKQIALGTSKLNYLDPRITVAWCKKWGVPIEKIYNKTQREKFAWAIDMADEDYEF
Procedure, shortened: (§1)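 The substrate was a 3′-32P 117-bp oligonucleotide holding Top1 cleavage sites, at about 2 nM, with recombinant Top1. Compounds were tested at 0.1, 1.0, 10 and 100 μM. Reactions were stopped with 0.5% SDS and run on 20% denaturing PAGE.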

HOP-62 = experiment: Cytotoxicity against human HOP62 cells after 48 hrs by SRB assay; assay type: functional; details: for GI50: HOP-62, 48 h
Procedure, shortened: (§2)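 NCI-60 human cancer cell line screen. Five-concentration testing across 0.01 to 100 μM, done only for compounds selected from a one-concentration preliminary test. Read-out was GI50.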

UACC-62 = experiment: Cytotoxicity against human UACC62 cells after 48 hrs by SRB assay; assay type: functional; details: for GI50: UACC-62, 48 h; procedure, shortened: as §2
SF-539 = experiment: Cytotoxicity against human SF539 cells after 48 hrs by SRB assay; assay type: functional; details: for GI50: SF-539, 48 h; procedure, shortened: as §2
MCF7 = experiment: Cytotoxicity against human MCF7 cells after 48 hrs by SRB assay; assay type: functional; details: for GI50: MCF7, 48 h; procedure, shortened: as §2
OVCAR-3 = experiment: Cytotoxicity against human OVCAR3 cells after 48 hrs by SRB assay; assay type: functional; details: for GI50: OVCAR-3, 48 h; procedure, shortened: as §2
[2] = molecular target: Tyrosyl-DNA phosphodiesterase 1 (Homo sapiens, UniProt Q9NUW8); experiment: Inhibition of recombinant Tdp1 (unknown origin) assessed as decrease in hydrolysis of phosphodiester linkage between tyrosine residue and the 3' end of 5'-[32P]-DNA after 15 mins by PAGE analysis
Procedure, shortened: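 The substrate was 5′-32P single-stranded oligo N14Y carrying a 3′-phosphotyrosine, at 1 nM, with 10 pM recombinant Tdp1. Products were run on 16% denaturing PAGE with phosphorimaging.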

[3] = molecular target: T2, Tyrosyl-DNA phosphodiesterase 2 (Homo sapiens) (UniProt O95551); experiment: (§3) Inhibition of recombinant human Tdp2 assessed as decrease in alpha 32P-cordycepin-3'-labeled DNA breaks after 15 mins by PAGE analysis
T2 sequence (whole entry): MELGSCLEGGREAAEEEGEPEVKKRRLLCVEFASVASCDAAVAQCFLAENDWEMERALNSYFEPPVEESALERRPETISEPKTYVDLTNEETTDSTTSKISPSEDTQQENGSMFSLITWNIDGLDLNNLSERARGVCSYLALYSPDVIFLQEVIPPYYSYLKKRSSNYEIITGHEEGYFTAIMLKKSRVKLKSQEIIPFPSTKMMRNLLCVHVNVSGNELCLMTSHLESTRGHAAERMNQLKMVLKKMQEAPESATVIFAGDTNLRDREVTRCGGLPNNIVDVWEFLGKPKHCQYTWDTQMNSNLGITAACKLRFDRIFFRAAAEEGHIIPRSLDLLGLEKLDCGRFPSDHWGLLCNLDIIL
Procedure, shortened: (§4)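 The substrate was the 18-mer single-stranded TY18 oligo, α32P-cordycepin-3′-labeled, at 1 nM, with 25 pM recombinant human Tdp2. Products were run on 16% denaturing PAGE.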

[4] = molecular target: T3, Tyrosyl-DNA phosphodiesterase 2 (Homo sapiens, UniProt O95551); experiment: as §3; procedure, shortened: as §4
T3 sequence (O95551 whole entry): T2 sequence (whole entry)

SN12C = experiment: Cytotoxicity against human SN12C cells after 48 hrs by SRB assay; assay type: functional; procedure, shortened: as §2
[5] = molecular target: T1, DNA topoisomerase 1 (Homo sapiens); experiment: Inhibition of recombinant Top1 (unknown origin) assessed as increase in [32P]-DNA breaks after 20 mins by PAGE analysis; procedure, shortened: as §1
PBMC = experiment: Induction of DNA damage in human PBMC assessed as formation of gamma-H2AX foci at 100 to 1000 nM after 2 hrs by DAPI staining-based confocal microscopy; assay type: cell-based; details: 1 µM
Procedure, shortened: (§5)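 Freshly purified human PBMCs (from healthy donors) or CCRF-CEM leukemia cells were used at 2 mil/mL in RPMI 1640 with 10% FBS, penicillin and streptomycin. Cells were dosed at 100 nM and 1 μM for 2 h at 37 °C. They were then fixed in 2% paraformaldehyde, cytospun and blocked in 5% BSA. Staining used anti-γ-H2AX with an Alexa 488 secondary and DAPI, and foci were imaged by confocal microscopy.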

CCRF-CEM = experiment: Induction of DNA damage in human CCRF-CEM cells assessed as formation of gamma-H2AX foci at 100 to 1000 nM after 2 hrs by DAPI staining-based confocal microscopy; assay type: functional, cell-based; procedure, shortened: as §5
[6] = molecular target: T1, DNA topoisomerase 1 (Homo sapiens); experiment: Suppressor activity at recombinant Top1 (unknown origin) assessed as decrease in [32P]-DNA breaks at 100 uM after 20 mins by PAGE analysis; procedure, shortened: as §1
[7] = molecular target: T1, DNA topoisomerase 1 (Homo sapiens); experiment: Poison activity at recombinant Top1 (unknown origin) assessed as inhibition of [32P]-DNA religation in drug-DNA-Top1 ternary complex at 0.1 to 10 uM after 20 mins by PAGE analysis; procedure, shortened: as §1
[8] = molecular target: T1, DNA topoisomerase 1 (Homo sapiens); experiment: Inhibition of recombinant Top1 (unknown origin) assessed as increase in [32P]-DNA breaks at 1 uM after 20 mins by PAGE analysis; procedure, shortened: as §1

Sequence of Tyrosyl-DNA phosphodiesterase 1 (Q9NUW8 whole entry): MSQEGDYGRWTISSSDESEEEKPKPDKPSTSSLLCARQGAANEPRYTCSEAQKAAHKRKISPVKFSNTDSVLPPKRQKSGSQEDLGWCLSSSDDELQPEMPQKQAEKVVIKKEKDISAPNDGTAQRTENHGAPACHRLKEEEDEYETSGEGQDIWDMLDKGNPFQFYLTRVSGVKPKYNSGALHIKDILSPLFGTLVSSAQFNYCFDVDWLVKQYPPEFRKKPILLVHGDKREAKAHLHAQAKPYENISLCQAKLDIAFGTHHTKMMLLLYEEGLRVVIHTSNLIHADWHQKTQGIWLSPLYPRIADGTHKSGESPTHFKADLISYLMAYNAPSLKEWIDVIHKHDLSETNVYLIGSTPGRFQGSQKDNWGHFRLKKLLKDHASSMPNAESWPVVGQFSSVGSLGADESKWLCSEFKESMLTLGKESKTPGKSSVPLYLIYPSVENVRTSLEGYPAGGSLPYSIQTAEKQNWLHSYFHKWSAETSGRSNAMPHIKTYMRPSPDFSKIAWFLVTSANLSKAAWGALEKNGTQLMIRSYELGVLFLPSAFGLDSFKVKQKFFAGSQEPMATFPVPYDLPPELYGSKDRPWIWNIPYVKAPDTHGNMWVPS

## COc1cnc2c(c1)C(=O)c1c-2n(CCCNCCN2CCOCC2)c(=O)c2cc([N+](=O)[O-])ccc12
[1]
  inhibition: Active
HOP-62
  GI50: 150 nM
UACC-62
  GI50: 44 nM
SF-539
  GI50: 311 nM
MCF7
  GI50: 32 nM
OVCAR-3
  GI50: 315 nM
[2]
  IC50: 12 to 37 µM
  inhibition: Dose-dependent effect
[3]
  inhibition: Dose-dependent effect
[4]
  IC50: 37 to 111 µM
SN12C
  GI50: 80 nM

## COc1cnc2c(c1)C(=O)c1c-2n(CCCBr)c(=O)c2cc([N+](=O)[O-])ccc12
HOP-62
  GI50: 58 nM
UACC-62
  GI50: 82 nM
SF-539
  GI50: 279 nM
MCF7
  GI50: 46 nM
OVCAR-3
  GI50: 248 nM
[2]
  IC50: 12 to 37 µM
  inhibition: Dose-dependent effect
[3]
  inhibition: Dose-dependent effect
[4]
  IC50: 37 to 111 µM
[5]
  inhibition: Active
SN12C
  GI50: 269 nM

## COc1cnc2c(c1)C(=O)c1c-2n(CCCN2CCN(C)CC2)c(=O)c2cc([N+](=O)[O-])ccc12
HOP-62
  GI50: 81 nM
UACC-62
  GI50: 183 nM
SF-539
  GI50: 191 nM
MCF7
  GI50: 16 nM
OVCAR-3
  GI50: 171 nM
[2]
  IC50: 12 to 37 µM
  inhibition: Dose-dependent effect
[3]
  inhibition: Dose-dependent effect
[4]
  IC50: 12 to 37 µM
[5]
  inhibition: Active
SN12C
  GI50: 214 nM

## COc1cnc2c(c1)C(=O)c1c-2n(CCCNC(C)C)c(=O)c2cc([N+](=O)[O-])ccc12
[1]
  inhibition: Active
HOP-62
  GI50: 85 nM
UACC-62
  GI50: 19 nM
SF-539
  GI50: 51 nM
MCF7
  GI50: 12 nM
OVCAR-3
  GI50: 82 nM
[2]
  IC50: 12 to 37 µM
  inhibition: Dose-dependent effect
PBMC
  Activity: Non-Toxic
[3]
  inhibition: Dose-dependent effect
[4]
  IC50: 37 to 111 µM
SN12C
  GI50: 39 nM
CCRF-CEM
  Activity: Active

## COc1cnc2c(c1)C(=O)c1c-2n(CCCN2CCC(N)CC2)c(=O)c2cc([N+](=O)[O-])ccc12
HOP-62
  Activity: inactive
UACC-62
  Activity: inactive
SF-539
  Activity: inactive
MCF7
  Activity: inactive
OVCAR-3
  Activity: inactive
[2]
  IC50: 1 to 12 µM
  inhibition: Dose-dependent effect
PBMC
  Activity: Non-Toxic
[3]
  inhibition: Dose-dependent effect
[4]
  IC50: 1 to 12 µM
[5]
  inhibition: Active
SN12C
  Activity: inactive
CCRF-CEM
  Activity: Active

## COc1cnc2c(c1)C(=O)c1c-2n(CCCN2CCN(CCO)CC2)c(=O)c2cc([N+](=O)[O-])ccc12
HOP-62
  GI50: 2760 nM
UACC-62
  GI50: 1220 nM
SF-539
  GI50: 1700 nM
MCF7
  GI50: 142 nM
OVCAR-3
  GI50: 1460 nM
[2]
  IC50: > 111 µM
  inhibition: Dose-dependent effect
[3]
  inhibition: Dose-dependent effect
[4]
  IC50: > 111 µM
[5]
  inhibition: Active

## CNCCCn1c2c(c3ccc([N+](=O)[O-])cc3c1=O)C(=O)c1cc(OC)cnc1-2
HOP-62
  GI50: 30 nM
UACC-62
  GI50: 20 nM
SF-539
  GI50: 51 nM
MCF7
  GI50: 1060 nM
OVCAR-3
  GI50: 174 nM
[2]
  IC50: 1 to 12 µM
  inhibition: Dose-dependent effect
[3]
  inhibition: Dose-dependent effect
[4]
  IC50: 37 to 111 µM
[5]
  inhibition: Active
SN12C
  GI50: 46 nM

## COc1cnc2c(c1)C(=O)c1c-2n(CCCNC2=NCCS2)c(=O)c2cc([N+](=O)[O-])ccc12
[1]
  inhibition: Active
HOP-62
  GI50: 14 nM
UACC-62
  GI50: < 10 nM
SF-539
  GI50: 36 nM
[6]
  Activity: Active
MCF7
  GI50: < 10 nM
OVCAR-3
  GI50: 137 nM
[2]
  IC50: 1 to 12 µM
  inhibition: Dose-dependent effect
PBMC
  Activity: Non-Toxic
[3]
  inhibition: Dose-dependent effect
[4]
  IC50: 12 to 37 µM
[7]
  Activity: Active
SN12C
  GI50: < 10 nM
CCRF-CEM
  Activity: Active

## COc1cnc2c(c1)C(=O)c1c-2n(CCCN2CCCC2)c(=O)c2cc([N+](=O)[O-])ccc12
HOP-62
  GI50: < 10 nM
UACC-62
  GI50: 15 nM
SF-539
  GI50: 31 nM
MCF7
  GI50: < 10 nM
OVCAR-3
  GI50: 59 nM
[2]
  IC50: 1 to 12 µM
  inhibition: Dose-dependent effect
[3]
  inhibition: Dose-dependent effect
[4]
  IC50: 37 to 111 µM
[5]
  inhibition: Active
SN12C
  GI50: 36 nM

## CC[C@@]1(O)C(=O)OCc2c1cc1n(c2=O)Cc2cc3ccccc3nc2-1 [CAMPTOTHECIN]
HOP-62
  GI50: < 10 nM
UACC-62
  GI50: < 10 nM
SF-539
  GI50: < 10 nM
MCF7
  GI50: 13 nM
PBMC
  Activity: Non-Toxic
CCRF-CEM
  Activity: Active

## CCNCCCn1c2c(c3ccc([N+](=O)[O-])cc3c1=O)C(=O)c1cc(OC)cnc1-2
[1]
  inhibition: Active
HOP-62
  GI50: 107 nM
UACC-62
  GI50: 27 nM
SF-539
  GI50: 70 nM
MCF7
  GI50: 19 nM
OVCAR-3
  GI50: 62 nM
[2]
  IC50: 1 to 12 µM
  inhibition: Dose-dependent effect
PBMC
  Activity: Non-Toxic
[3]
  inhibition: Dose-dependent effect
[4]
  IC50: 37 to 111 µM
SN12C
  GI50: 53 nM
CCRF-CEM
  Activity: Active

## COc1cc2c3c(n(CCCNCCO)c(=O)c2cc1OC)-c1cc2c(cc1C3=O)OCO2 [LMP-744]
SF-539
  GI50: 40 nM
[2]
  IC50: 12 to 111 µM
[4]
  IC50: 1 to 12 µM
[8]
  inhibition: Active

## COc1cnc2c(c1)C(=O)c1c-2n(CCCN2CCNCC2)c(=O)c2cc([N+](=O)[O-])ccc12
HOP-62
  GI50: 65 nM
UACC-62
  GI50: 175 nM
SF-539
  GI50: 355 nM
MCF7
  GI50: 36 nM
OVCAR-3
  GI50: 1190 nM
[2]
  IC50: 12 to 37 µM
  inhibition: Dose-dependent effect
[3]
  inhibition: Dose-dependent effect
[4]
  IC50: 37 to 111 µM
[5]
  inhibition: Active
SN12C
  GI50: 230 nM
